Key:
[1] = tested on: Cryptococcus gattii species complex; assay: Antifungal activity against Cryptococcus gattii after 24 to 72 hrs by broth microdilution method; format: functional, Cryptococcus bacillisporus
In short: (§1)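 Broth microdilution MIC per CLSI M27-A3 (yeasts) or M38-A2 (molds). RPMI 1640 with L-glutamine, without bicarbonate, buffered to pH 7.0 with 0.165 M MOPS. Final test range for the compounds was 0.175–87.5 μM. Incubation at 35°C with visual reading at 24–72 h. MIC was the lowest concentration giving 100% inhibition versus the growth control (azoles 50% or 100%, by organism). Each isolate was run in duplicate in two independent experiments.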

[2] = tested on: Candida albicans; assay: Antifungal activity against Candida albicans after 48 to 72 hrs; format: functional
In short: (§2)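 MFC: after the MIC read, 30-μl aliquots from each well without visible growth were plated onto Sabouraud dextrose agar and incubated at 35°C. Reading was at 48–72 h for yeasts and up to 7 days for molds. MFC was the lowest concentration with no colonies.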

[3] = tested on: Candida tropicalis; assay: Antifungal activity against Candida tropicalis after 48 to 72 hrs; format: functional; in short: as §2
[4] = tested on: Candida parapsilosis; assay: Antifungal activity against Candida parapsilosis after 48 to 72 hrs; format: functional; in short: as §2
[5] = tested on: Candida dubliniensis; assay: Antifungal activity against Candida dubliniensis after 48 to 72 hrs; format: functional; in short: as §2
[6] = tested on: Meyerozyma guilliermondii; assay: Antifungal activity against Candida guilliermondii after 48 to 72 hrs; format: functional; in short: as §2
[7] = tested on: Clavispora lusitaniae; assay: Antifungal activity against Candida lusitaniae after 48 to 72 hrs; format: functional; in short: as §2
[8] = tested on: Cryptococcus gattii species complex; assay: Antifungal activity against Cryptococcus gattii after 48 to 72 hrs; format: functional, Cryptococcus bacillisporus; in short: as §2
[9] = Toxicity against human erythrocytes assessed as hemolysis; format: cell-based, Erythrocyte
[10] = tested on: Rhizopus arrhizus; assay: Antifungal activity against Rhizopus oryzae 05-203111 after 48 to 72 hrs; format: functional
In short: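 After the broth microdilution MIC read, suspension from every well without visible growth was plated onto Sabouraud dextrose agar and incubated at 35°C, up to 7 days for molds. MFC was taken as the lowest drug concentration with no colonies.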

[11] = tested on: Candida parapsilosis; assay: Antifungal activity against Candida parapsilosis after 24 to 72 hrs by broth microdilution method; format: functional; details: Lodderomyces parapsilosis; in short: as §1
[12] = tested on: Pichia kudriavzevii; assay: Antifungal activity against Candida krusei after 24 to 72 hrs by broth microdilution method; format: functional; in short: as §1
[13] = tested on: Candida dubliniensis; assay: Antifungal activity against Candida dubliniensis after 24 to 72 hrs by broth microdilution method; format: functional; in short: as §1
[14] = tested on: Meyerozyma guilliermondii; assay: Antifungal activity against Candida guilliermondii after 24 to 72 hrs by broth microdilution method; format: functional; in short: as §1
[15] = tested on: Cryptococcus neoformans; assay: Antifungal activity against Cryptococcus neoformans 05-202523 after 48 to 72 hrs; format: functional; in short: as §2
[16] = tested on: Exophiala spinifera; assay: Antifungal activity against Exophiala spinifera 03-200803 after 24 to 72 hrs by broth microdilution method; format: functional
In short: (§3)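 Mold isolates subcultured on potato dextrose agar, then tested by CLSI M38-A2 broth microdilution in RPMI 1640 (L-glutamine, no bicarbonate) buffered to pH 7.0 with 0.165 M MOPS. Compounds were dissolved in water and tested at a final 0.175–87.5 μM. Plates were incubated at 35°C. MIC was read visually as the lowest concentration giving 100% inhibition versus the growth control. Each isolate was run in duplicate in two independent experiments.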

[17] = tested on: Fusarium solani; assay: Antifungal activity against Fusarium solani 04-203102 after 24 to 72 hrs by broth microdilution method; format: functional; in short: as §3
[18] = Antifungal activity against Paecilomyces lilacinus 05-200601 after 24 to 72 hrs by broth microdilution method; format: functional; details: Purpureocillium lilacinum; in short: as §3
[19] = tested on: Rhizopus arrhizus; assay: Antifungal activity against Rhizopus oryzae 05-203111 after 24 to 72 hrs by broth microdilution method; format: functional; in short: as §3
[20] = tested on: Aspergillus fumigatus; assay: Antifungal activity against Aspergillus fumigatus 05-203114 after 24 to 72 hrs by broth microdilution method; format: functional; in short: as §1
[21] = tested on: Aspergillus flavus; assay: Antifungal activity against Aspergillus flavus ATCC 204304 after 24 to 72 hrs by broth microdilution method; format: functional; in short: as §1
[22] = tested on: Aspergillus flavus; assay: Antifungal activity against Aspergillus flavus 05-203758 after 24 to 72 hrs by broth microdilution method; format: functional; in short: as §1
[23] = tested on: Aspergillus terreus; assay: Antifungal activity against Aspergillus terreus 05-202844 after 24 to 72 hrs by broth microdilution method; format: functional; in short: as §1
[24] = tested on: Scedosporium apiospermum; assay: Antifungal activity against Scedosporium apiospermum 05-203100 after 24 to 72 hrs by broth microdilution method; format: functional; in short: as §3
[25] = tested on: Cunninghamella bertholletiae; assay: Antifungal activity against Cunninghamella bertholletiae 99-12187 after 24 to 72 hrs by broth microdilution method; format: functional; in short: as §1
[26] = tested on: Lichtheimia corymbifera; assay: Antifungal activity against Absidia corymbifera 04-200170 after 24 to 72 hrs by broth microdilution method; format: functional; in short: as §1
[27] = tested on: Aspergillus fumigatus; assay: Antifungal activity against Aspergillus fumigatus ATCC 204305 after 24 to 72 hrs by broth microdilution method; format: functional; in short: as §1
[28] = tested on: Cryptococcus gattii species complex; assay: Antifungal activity against Cryptococcus gattii 05-200122 after 24 to 72 hrs by broth microdilution method; format: functional, Cryptococcus bacillisporus; in short: as §1
[29] = tested on: Cryptococcus neoformans; assay: Antifungal activity against Cryptococcus neoformans ATCC 90112 after 24 to 72 hrs by broth microdilution method; format: functional; in short: as §1
[30] = tested on: Candida tropicalis; assay: Antifungal activity against Candida tropicalis 04-202361 after 24 to 72 hrs by broth microdilution method; format: functional; in short: as §1
[31] = tested on: Nakaseomyces glabratus; assay: Antifungal activity against Candida glabrata 04-202345 after 24 to 72 hrs by broth microdilution method; format: functional; in short: as §1
[32] = tested on: Candida parapsilosis; assay: Antifungal activity against Candida parapsilosis 04-202398 after 24 to 72 hrs by broth microdilution method; format: functional; details: Lodderomyces parapsilosis; in short: as §1
[33] = tested on: Pichia kudriavzevii; assay: Antifungal activity against Candida krusei 04-202328 after 24 to 72 hrs by broth microdilution method; format: functional; in short: as §1
[34] = tested on: Candida parapsilosis; assay: Antifungal activity against Candida parapsilosis ATCC 22019 after 24 to 72 hrs by broth microdilution method; format: functional; details: Lodderomyces parapsilosis; in short: as §1
[35] = tested on: Pichia kudriavzevii; assay: Antifungal activity against Candida krusei ATCC 6258 after 24 to 72 hrs by broth microdilution method; format: functional; in short: as §1
[36] = tested on: Candida albicans; assay: Antifungal activity against Candida albicans ATCC 10231 after 24 to 72 hrs by broth microdilution method; format: functional; in short: as §1
[37] = tested on: Clavispora lusitaniae; assay: Antifungal activity against Candida lusitaniae after 24 to 72 hrs by broth microdilution method; format: functional; in short: as §1
[38] = Antifungal activity against Exophiala jeanselmei 03-200268 after 24 to 72 hrs by broth microdilution method; format: functional; in short: as §1

Q: With `C=CCCCc1cc[n+](CCCCCCCCCCCC[n+]2ccc(CCCC=C)cc2)cc1.[Cl-].[Cl-]` as the molecule, how does the MIC [1] read?
A: Its MIC is 1.81 µg/mL.

Q: And the MIC50 [1]?
A: The MIC50 was 1.48 µg/mL.

Q: What about the MIC90 [1] of the same molecule?
A: Its MIC90 is 2.94 µg/mL.

Q: And the MFC50 [2]?
A: The MFC50 was 1.47 µg/mL.

Q: What about the MFC90 [2] of the same molecule?
A: The MFC90 was 1.47 µg/mL.

Q: And the MFC ([2]; Candida albicans)?
A: The MFC was 0.75 µg/mL.

Q: What about the MFC50 [3] of the same molecule?
A: The MFC50 was 0.75 µg/mL.

Q: What about the MFC90 [3] of the same molecule?
A: Its MFC90 is 1.47 µg/mL.

Q: And the MFC ([3]; Candida tropicalis)?
A: The MFC was 0.37 µg/mL.

Q: What about the MFC50 [4] of the same molecule?
A: The MFC50 was 23.5 µg/mL.

Q: What about the MFC90 [4] of the same molecule?
A: The MFC90 was 23.5 µg/mL.

Q: And the MFC ([4]; Lodderomyces parapsilosis)?
A: The MFC was 23.5 µg/mL.

Q: What about the MFC50 [5] of the same molecule?
A: Its MFC50 is 2.93 µg/mL.

Q: And the MFC90 [5]?
A: The MFC90 was 2.93 µg/mL.

Q: And the MFC ([5]; Candida dubliniensis)?
A: Its MFC is 1.47 µg/mL.

Q: And the MFC50 [6]?
A: Its MFC50 is 1.47 µg/mL.

Q: And the MFC90 [6]?
A: The MFC90 was 5.87 µg/mL.

Q: And the MFC ([6]; Meyerozyma guilliermondii)?
A: The MFC was 0.75 µg/mL.

Q: And the MFC50 [7]?
A: Its MFC50 is 2.93 µg/mL.

Q: And the MFC90 [7]?
A: The MFC90 was 5.87 µg/mL.

Q: What about the MFC ([7]; Clavispora lusitaniae) of the same molecule?
A: The MFC was 1.47 µg/mL.

Q: What about the MFC50 [8] of the same molecule?
A: Its MFC50 is 2.94 µg/mL.

Q: And the MFC90 [8]?
A: The MFC90 was 2.94 µg/mL.

Q: What about the MFC ([8]; Cryptococcus gattii species complex) of the same molecule?
A: The MFC was 2.94 µg/mL.

Q: And the HC50 [9]?
A: Its HC50 is over 129 µM.

Q: What about the IC50 [9] of the same molecule?
A: Its IC50 is over 48 µM.

Q: What about the MFC [10] of the same molecule?
A: The MFC was 23.7 µg/mL.

Q: And the MIC [11]?
A: The MIC was 23.5 µg/mL.

Q: What about the MIC50 [11] of the same molecule?
A: Its MIC50 is 23.5 µg/mL.

Q: What about the MIC90 [11] of the same molecule?
A: The MIC90 was 23.5 µg/mL.

Q: And the MIC [12]?
A: The MIC was 3.38 µg/mL.

Q: What about the MIC50 [12] of the same molecule?
A: The MIC50 was 2.94 µg/mL.

Q: And the MIC90 [12]?
A: Its MIC90 is 5.87 µg/mL.

Q: And the MIC [13]?
A: The MIC was 2.22 µg/mL.

Q: And the MIC50 [13]?
A: The MIC50 was 1.47 µg/mL.

Q: What about the MIC90 [13] of the same molecule?
A: Its MIC90 is 2.93 µg/mL.

Q: And the MIC [14]?
A: Its MIC is 1.69 µg/mL.

Q: And the MIC50 [14]?
A: The MIC50 was 1.47 µg/mL.

Q: What about the MIC90 [14] of the same molecule?
A: Its MIC90 is 1.47 µg/mL.

Q: And the MFC [15]?
A: The MFC was 23.7 µg/mL.

Q: And the MIC [16]?
A: The MIC was 0.74 µg/mL.

Q: And the MIC [17]?
A: The MIC was 47.3 µg/mL.

Q: And the MIC [18]?
A: Its MIC is over 47.3 µg/mL.

Q: What about the MIC [19] of the same molecule?
A: Its MIC is 5.9 µg/mL.

Q: What about the MIC [20] of the same molecule?
A: The MIC was over 47.3 µg/mL.

Q: And the MIC [21]?
A: The MIC was over 47.3 µg/mL.

Q: And the MIC [22]?
A: Its MIC is over 47.3 µg/mL.

Q: What about the MIC [23] of the same molecule?
A: The MIC was 1.48 µg/mL.

Q: What about the MIC [24] of the same molecule?
A: Its MIC is 11.8 µg/mL.

Q: And the MIC [25]?
A: Its MIC is over 47.3 µg/mL.

Q: What about the MIC [26] of the same molecule?
A: Its MIC is over 47.3 µg/mL.

Q: What about the MIC [27] of the same molecule?
A: The MIC was over 47.3 µg/mL.

Q: What about the MIC [28] of the same molecule?
A: Its MIC is 1.48 µg/mL.

Q: What about the MIC [29] of the same molecule?
A: The MIC was 11.8 µg/mL.

Q: And the MIC [30]?
A: Its MIC is 1.48 µg/mL.

Q: What about the MIC [31] of the same molecule?
A: The MIC was 1.5 µg/mL.

Q: What about the MIC [32] of the same molecule?
A: The MIC was 47.3 µg/mL.

Q: And the MIC [33]?
A: The MIC was 11.8 µg/mL.

Q: What about the MIC [34] of the same molecule?
A: The MIC was 1.48 µg/mL.

Q: And the MIC [35]?
A: The MIC was 5.9 µg/mL.

Q: And the MIC [36]?
A: The MIC was 1.48 µg/mL.

Q: What about the MIC [37] of the same molecule?
A: Its MIC is 2.74 µg/mL.

Q: And the MIC50 [37]?
A: The MIC50 was 2.93 µg/mL.

Q: What about the MIC90 [37] of the same molecule?
A: Its MIC90 is 2.93 µg/mL.

Q: What about the MIC [38] of the same molecule?
A: The MIC was 5.9 µg/mL.
